A selection: hits, their analogues and other compounds. The true share with any hit is near 2.2%.
Mdm2 ligase inh: Mdm2 E3 ligase (human) inhibition. Q00987. cell-based MDM2 ubiquitination luciferase reporter, 2 h; 0 = plate control, 100 = twice control, blank-subtracted. signal enhancement, % at 5 µM. 0.11% of 210,000 active. AID 1230;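 active = signal enhancement of 30% or more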;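 note: luminescence tracks abundance of the self-degrading MDM2-luciferase fusion protein; higher signal means inhibition of MDM2 E3 ligase activity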
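test system = mammalian cells stably expressing self-ubiquitinating, self-degrading MDM2 E3–luciferase fusion | quantity = 2000 cells/well | incubation = cell settling 4 h, compound treatment 2 h, both 37 °C | signal = luminescence with SteadyLite reagent, 15 min at room temperature | evaluation = % enhancement relative to plate controls after blank subtraction | benchmarks = plate controls and plate blanks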
Insulin prom inh: TRM-6 insulin promoter activity inhibition; TRM-6 cells, insulin promoter-eGFP reporter, imaging; reporter expression induced with tamoxifen; AID 1273; 0.9% of 130,000 active; inhibition, % at 2 µM;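 active = inhibition above the mean plus 3 SD, with well images judged a real hit on visual review, cut at about 60% in these data, passing the limit was not always enough; inconclusive = inhibition over the cutoff but images rejected on review; inactive = inhibition not above the cutoff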
Insulin prom up: MIN6 insulin promoter up-regulation. MIN6 insulin promoter-GFP reporter, high-content imaging; active compounds read high. AID 1625. 0.3% of 190,000 active. z-score at 5 µM;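 active = z-score above 3 at 5 µM with at least 500 cells counted in the well; inconclusive = wells under 500 cells, flagged as cytotoxic or low count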
RBBP9 inhibitor: inhibitors of human serine hydrolase RBBP9. O75884. recombinant RBBP9, FP-Rh probe fluorescence polarization. inhibition, % at 7.94 µM. 0.2% of 220,000 active. AID 1515;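 active = inhibition above the campaign mean of all tested compounds plus 3 SD, cut at about 14% in these data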;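 note: plate controls were DMSO wells with RBBP9 for no effect and wells lacking RBBP9 protein for full effect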
Target sequence (O75884 whole entry, looked up): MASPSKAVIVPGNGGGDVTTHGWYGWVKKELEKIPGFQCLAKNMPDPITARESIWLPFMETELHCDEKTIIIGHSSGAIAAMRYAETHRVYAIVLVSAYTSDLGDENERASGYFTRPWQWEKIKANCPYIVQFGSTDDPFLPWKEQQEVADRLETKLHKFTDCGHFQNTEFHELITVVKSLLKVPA
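System: RBBP9 protein / Buffer or medium: Tris/NaCl buffer pH 8.0 with 0.1% Pluronic / Probe or stimulus: Serine-hydrolase probe FP-Rh, 375 nM pre-mixing / Dosing: 7.94 µM single dose, 0.794% DMSO / Times: enzyme-compound preincubation 30 min, then probe labeling 45 min, 25 °C / Technique: fluorescence polarization (mP), excitation 525 nm, emission 598 nm / Replication: singlicate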
Wee1 degr inh: blocks degradation of human Wee1 kinase; P30291; HeLa Luc-Wee1K328M stability, luciferase luminescence; 100% = proteasome inhibitor MG132 effect; reporter increase, % at 5 µM; 1.2% of 220,000 active;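 active = activation above the mean of all tested compounds plus 3 SD, set per screening run, cut at about 8.8% in these data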;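 note: cells exposed to compound for 20 h before luminescence read; 0% = DMSO alone and 100% = MG132 at 30 µM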
Hsp70 activator: switches on Hsp70 transcription. HeLa Hsp70 promoter luciferase reporter, luminescence; scaled: vehicle 0, proteasome-inhibitor control 100%. activation, % at 10 µM. 0.04% of 200,000 active. AID 1203;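 active = activation above the mean across all tested compounds plus 3 SD, cutoff set per campaign, cut at about 5.5% in these data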;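 note: 100% = MG132 at 30 µM as the positive control and 0% = DMSO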
Wee1 stab conf: human Wee1 degradation inhibition, confirmation. shares compounds with Wee1 degr inh. HeLa Luc-Wee1K328M degradation, luminescence; vehicle 0%, proteasome-blocked wells 100%. activation, % at 5 µM. 4% of 1,100 active. AID 1410; in the data active = activation above about 8.9%
* = called active by the depositor; ? = inconclusive; nt = no result given.

SMILES | Mdm2 ligase inh | Insulin prom inh | Insulin prom up | RBBP9 inhibitor | Wee1 degr inh | Hsp70 activator | Wee1 stab conf
O=C(Nc1cccc([N+](=O)[O-])c1)Nc1ccc2c(c1)OCCO2 | -8.3 | nt | -1.72 | -7.0 | 16.7* | 0.2 | 3.5
O=C1CN(C(=O)c2cc3ccccc3o2)c2ccccc2N1 | -14.8 | -2.9 | 0.08 | -6.8 | -2.7 | -0.3 | nt
CCOC(=O)N1CCN(C(=O)c2cc(-c3ccc(OCC)cc3)nc3ccccc23)CC1 | -18.5 | -328.6 | -0.96 | -1.3 | 11.8* | -0.1 | 21.9*
O=C(O)Cn1c(CCS(=O)(=O)c2ccc(Br)cc2)nc2ccccc21 | -6.0 | -9.1 | 0.1 | -1.7 | 12.8* | 0.0 | -0.7
O=S(=O)(Nc1nc2ccccc2nc1Nc1ccc2c(c1)OCO2)c1ccccc1 | -24.1 | nt | -0.06 | -1.7 | 14.2* | -0.4 | -0.5
COc1ccc(Nc2nc3ccccc3c(=O)s2)c(OC)c1 | -21.5 | nt | -0.51 | -1.3 | 1.1 | -0.2 | nt
NC(=O)[C@@H]1CCCN1Cc1nc(-c2cccs2)no1 | 0.8 | nt | -1.36 | -4.1 | 11.2* | 0.1 | -0.7
Cn1c(CCc2ccc(N)cc2)nc2ccccc21 | -26.1 | 26.3 | 0.1 | 4.4 | 17.7* | 0.1 | 3.7
CCc1ccc(OC2=NS(=O)(=O)c3ccccc32)cc1 | -17.4 | 20.0 | 0.47 | -10.0 | -1.5 | -0.1 | nt
O=C(NC(Cc1ccccc1)C(=O)O)/C(=C/c1ccc([N+](=O)[O-])cc1)NC(=O)c1ccccc1Br (stereo not given) | -10.6 | 14.3 | 0.93 | -0.1 | 1.7 | -0.5 | nt
CN(C)NC(=S)NC1(C)CCS(=O)(=O)C1 (stereo not given) | -9.6 | nt | 0.56 | 1.0 | -2.1 | nt | nt
OC(COCC(F)(F)C(F)(F)C(F)(F)C(F)F)Cn1c2ccccc2c2ccccc21 (stereo not given) | -5.8 | -33.3 | -0.47 | -11.7 | 10.9* | 0.0 | -0.1
Cc1ccc(NC(=S)N/N=C/c2cccn2Cc2ccccc2F)cc1 | nt | nt | 0.26 | -8.8 | 19.2* | nt | 1.4
O=C(Nc1ccc2c(c1)OCCO2)N1CCN(Cc2ccccc2)CC1 | -9.9 | 33.3 | -0.97 | -1.4 | -1.1 | -0.1 | nt
O=[N+]([O-])c1cccc(N/N=C/c2cccc(O)c2O)c1 | -4.7 | -26.7 | nt | -1.6 | 11.5* | -0.1 | -2.9
CC(NC(=O)CSc1ncccc1C(=O)O)C1CC2CCC1C2 (stereo not given) | -13.1 | nt | -0.3 | -0.3 | 1.6 | nt | nt
CN1CCN(C(=O)c2cc3sc4ccccc4c3s2)CC1 | -21.1 | nt | 0.04 | 2.7 | 13.7* | nt | 0.7
CC(C)(C)NC(=O)NCCc1ccccc1 | -16.3 | nt | 0.58 | -2.8 | 13.0* | nt | -0.8
Clc1cccc(-c2cc3nc4c(c(N5CCNCC5)n3n2)CCCC4)c1 | nt | -24.1 | nt | -4.7 | 12.2* | 0.3 | -1.3
COC(=O)c1c[nH]n2c(=O)cc(CCl)nc12 | -14.9 | 22.7 | 0.75 | 6.9 | -1.9 | 0.4 | nt
O=C1/C(=C\c2ccc(O)c(O)c2)C(c2ccccc2)=NN1c1ccccc1 | -6.6 | 11.1 | 1.4 | 8.2 | 11.4* | -0.2 | 1.8
COC(=O)CCN1CCN(S(=O)(=O)c2ccccc2Br)CC1 | 6.9 | nt | -0.58 | -11.7 | 1.1 | -0.1 | nt
O=C(NCCO)C(F)(F)C(F)(F)C(F)(F)OC(F)(C(=O)NCCO)C(F)(F)F (stereo not given) | 2.6 | -13.3 | 0.45 | -4.8 | 12.1* | -0.3 | -0.5
Cc1cccc2cc3c(N)c(C(=O)N4CCOCC4)sc3nc12 | -8.1 | -21.2 | nt | -10.2 | 14.0* | 0.1 | 7.6
O=C(NCCc1ccccn1)C(F)(F)C(F)(F)C(F)(F)C(F)(F)C(F)(F)C(F)(F)C(F)(F)C(F)F | -11.0 | nt | 0.31 | 4.1 | 0.0 | -0.4 | nt
CN(C)C(=S)NC(=O)C12CC3(C)CC(C)(CC(C)(C3)C1)C2 | -6.6 | nt | -0.32 | -3.6 | 10.9* | nt | -1.4
CC(C)Oc1cccc(C(=O)C2CCCN(C(=O)c3ccnn3C)C2)c1 (stereo not given) | 1.8 | -33.3 | 0.49 | -6.9 | -1.2 | -0.1 | nt
COc1ccc(NC(=O)c2ccc(Cl)c(NC(=O)c3ccncc3)c2)cc1 | -0.9 | nt | -0.78 | -7.4 | 12.4* | -0.2 | -3.2
Cn1c(-c2ccccc2)cc(=O)c2ccccc21 | 0.1 | 24.7 | 0.21 | -2.5 | 1.7 | -0.3 | nt

From PubChem BioAssay
